Reference: publication PMC7869845 (ACS catalysis, 2020)

Columns and labels:
TamI L101V/H102S = experiment: End-point assay, TamI L101V/H102S; assay type: biochemical, Streptomyces sp. 307-9; conditions: no change in product profile
Summary of the method: (§1)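 Site-directed mutants expressed in E. coli BL21(DE3). Reactions in phosphate buffer (50 mM NaH2PO4, pH 7.4, EDTA, dithioerythritol, 10% glycerol) held 500 μM tirandamycin substrate, 2 μM TamI, spinach ferredoxin, 2 μM ferredoxin-NADP+ reductase, and G6P/G6PDH NADPH regeneration. Incubated 3 h at 30 °C, extracted with CHCl3, then C18 reverse-phase HPLC with UV at 354 nm. Run in triplicate.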

TamI F92A [1] = experiment: End-point assay, TamI F92A; assay type: biochemical, Streptomyces sp. 307-9
Summary of the method: as §1

[2] = system: TamI double mutant (alanine substitutions at Leu295 and Thr299); experiment: End-point assay, TamI Leu295/Thr299 alanine double mutant; assay type: biochemical, Streptomyces sp. 307-9
Summary of the method: as §1

TamI L399A/I400A [3] = experiment: End-point assay, TamI L399A/I400A; assay type: biochemical, Streptomyces sp. 307-9
Summary of the method: as §1

TamI L399A/I400A [4] = experiment: Spectrophotometric substrate binding assay, TamI L399A/I400A; design: species or system Streptomyces sp. 307-9
Summary of the method: (§2)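 Active P450 was quantified by CO-difference spectra (ε450-490 = 91 mM−1cm−1). Enzyme at 1 μM final in storage buffer was titrated aerobically at room temperature with tirandamycin C from DMSO stocks until saturated. Difference spectra were recorded at 365–429 nm, and peak-minus-trough ΔA was plotted against concentration. Kd came from quadratic tight-binding or hyperbolic fits, averaged over triplicate titrations.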

[5] = system: TamI S397A, T398A, V185A, P43A/V44A variants; assay type: biochemical, Streptomyces sp. 307-9; conditions: end-point assay, TirC to TirE conversion
[6] = system: TamI-RhFRED fusion protein; conditions: first oxidation of 1, second oxidation of 3, final oxidation of 4; cited from earlier work
TamI F92A [7] = experiment: Spectrophotometric substrate binding assay, TamI F92A; design: species or system Streptomyces sp. 307-9
Summary of the method: as §2

With `CC1=CC[C@H]2O[C@]1(C)O[C@H]([C@H](C)/C=C(C)/C=C/C(O)=C1/C(=O)CNC1=O)[C@H]2C` [compound 1, tirandamycin C] the “TirC to TirE conversion” value (TamI L101V/H102S) was “significant decrease”, the catalytic activity (TamI F92A [1]) was “complete loss of catalytic activity” and the “ability to convert substrate to 2” value [2] was “wild type activity”. For the same molecule, the catalytic activity (TamI L399A/I400A [3]) was “significantly reduced activity”, the “spectral shift on substrate addition” value (TamI L399A/I400A [4]) was “no shift” and the “product profile or abundance compared to wild type TamI” value [5] was “no evident changes in product profile or abundance”. The kcat [6] was 0.675 s⁻¹ and the “spectral shift on substrate addition” value (TamI F92A [7]) was “no shift”.
For `CC1=CC(=O)[C@H]2O[C@]1(C)O[C@H]([C@H](C)/C=C(C)/C=C/C(O)=C1/C(=O)CNC1=O)[C@H]2C` [compound 3, tirandamycin D], the kcat [6] is given as 1.4 s⁻¹.
In the case of `CC(/C=C/C(O)=C1/C(=O)CNC1=O)=C\[C@@H](C)[C@H]1O[C@@]2(C)O[C@H](C(=O)[C@H]3O[C@]32C)[C@@H]1C` [compound 4, tirandamycin A], the kcat [6] is listed as 0.00183 s⁻¹.
